Results: ChEMBL document CHEMBL1138515, “Synthesis and biological characterization of B-ring amino analogues of potent benzothiadiazine hepatitis C virus polymerase inhibitors” (J Med Chem, 2009)

Experiments:
[1] = Oral bioavailability in Sprague-Dawley rat at 5 mg/kg; type: ADME, organism-based; conditions: in vivo
How it was run: (§1)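 Overnight-fasted Sprague-Dawley rats (n = 3) received a single 5 mg/kg iv or oral dose in DMSO/PEG400 (1:9, v/v). Mean concentrations were fitted multiexponentially. AUC₀₋ₜ was calculated by linear trapezoidal rule and extrapolated to infinity using Cₜ divided by the terminal rate constant.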

[2] = Inhibition of HCV1a H77 NS5B assessed as [3H]UTP incorporation into RNA by scintillation counting; design: species or system Hepatitis C virus (isolate H77)
How it was run: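 Two-fold serial inhibitor dilutions were preincubated for 15 min at room temperature with NS5B (genotype 1a H77 or genotype 1b BK, 20-50 nM) in 20 mM Tris-Cl pH 7.4, 2 mM MnCl₂, 1 mM DTT, 1 mM EDTA and 60-125 µM GTP. Reactions were started with 20 µM CTP, 20 µM ATP, 1 µM ³H-UTP, 5 nM template RNA and RNase inhibitor, then run 2-4 h at room temperature.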

[3] = Clearance in Sprague-Dawley rat at 5 mg/kg, iv; type: ADME, organism-based; design: dose 5 mg/kg, route intravenous; conditions: in vivo; how it was run: as §1
[4] = Half life in Sprague-Dawley rat at 5 mg/kg, iv; type: ADME, organism-based; design: dose 5 mg/kg, route intravenous; conditions: in vivo; how it was run: as §1
[5] = AUC (0 to infinity) in Sprague-Dawley rat at 5 mg/kg, po; type: ADME, organism-based; design: time infinity, dose 5 mg/kg, route oral; conditions: plasma; how it was run: as §1
[6] = Cmax in Sprague-Dawley rat at 5 mg/kg, po; type: ADME, organism-based; design: dose 5 mg/kg, route oral; conditions: in vivo; how it was run: as §1
Genome polyprotein = Genome polyprotein (Hepatitis C virus genotype 1b (isolate Con1) (HCV), UniProt Q9WMX2); test: Inhibition of HCV1b Con1 NS5B assessed as [3H]UTP incorporation into RNA by scintillation counting
Sequence of Genome polyprotein (Q9WMX2 2420-3010 limits assumed): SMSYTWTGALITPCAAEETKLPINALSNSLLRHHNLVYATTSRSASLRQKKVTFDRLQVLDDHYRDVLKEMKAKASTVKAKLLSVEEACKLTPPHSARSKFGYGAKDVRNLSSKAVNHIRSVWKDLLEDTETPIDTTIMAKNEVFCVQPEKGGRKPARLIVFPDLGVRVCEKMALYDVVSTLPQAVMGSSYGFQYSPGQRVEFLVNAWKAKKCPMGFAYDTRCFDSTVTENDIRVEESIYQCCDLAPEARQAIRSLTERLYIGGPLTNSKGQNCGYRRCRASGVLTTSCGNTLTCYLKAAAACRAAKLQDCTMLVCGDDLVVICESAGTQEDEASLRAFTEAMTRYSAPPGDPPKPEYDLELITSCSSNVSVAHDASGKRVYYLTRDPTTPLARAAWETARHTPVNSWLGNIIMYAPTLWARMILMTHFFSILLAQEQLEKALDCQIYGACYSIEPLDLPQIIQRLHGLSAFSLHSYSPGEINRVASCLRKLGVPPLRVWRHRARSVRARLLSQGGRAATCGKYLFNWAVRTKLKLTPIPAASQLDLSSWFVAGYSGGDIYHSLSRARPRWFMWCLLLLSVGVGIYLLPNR

Hepatitis C virus [7] = test: Antiviral activity against HCV1a H77 infected in human Huh7 cells assessed as inhibition viral subgenomic replication; type: functional, organism-based, Hepacivirus hominis; conditions: genotype 1a H77, Huh-7
How it was run: (§2)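 Stable luciferase-reporter subgenomic replicon Huh-7 lines (1a H77; 1b Con1) were seeded at 5000 cells/well in DMEM with 5% FBS. The next day an eight-point half-log dilution series was added from DMSO stocks. After 3 days the cells were lysed, luciferin was added and luminescence was read. EC₅₀ came from percent inhibition of replication at each concentration.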

Hepatitis C virus [8] = test: Antiviral activity against HCV1b Con1 infected in human Huh7 cells assessed as inhibition viral subgenomic replication; type: functional, organism-based, Hepacivirus hominis; conditions: isolate Con1, Huh-7; how it was run: as §2
Hepatitis C virus [9] = test: Antiviral activity against HCV1b Con1 infected in human Huh7 cells assessed as inhibition viral subgenomic replication […]; type: functional, organism-based, Hepacivirus hominis; conditions: isolate Con1, Huh-7
[10] = Drug level in Sprague-Dawley rat liver at 5 mg/kg, po after 1 hr; type: ADME, organism-based; design: dose 5 mg/kg, route oral; conditions: read-out: Drug uptake
How it was run: (§3)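 Sprague-Dawley rats were given 5 mg/kg orally in DMSO/PEG400 (1:9, v/v). Separate animals were sampled for liver and plasma at 1, 6 and 12 h. Drug in liver (µg/g) and in plasma was measured by LC-MS, and liver/plasma ratios were taken at each time.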

[11] = Drug level in Sprague-Dawley rat liver at 5 mg/kg, po after 6 hrs; type: ADME, organism-based; design: dose 5 mg/kg, route oral; conditions: read-out: Drug uptake; how it was run: as §3
[12] = Drug level in Sprague-Dawley rat liver at 5 mg/kg, po after 12 hrs; type: ADME, organism-based; design: dose 5 mg/kg, route oral; conditions: read-out: Drug uptake; how it was run: as §3
[13] = Ratio of drug level in liver to plasma of Sprague-Dawley rat at 5 mg/kg, po after 1 hr; type: ADME, organism-based; design: dose 5 mg/kg, route oral; conditions: liver and plasma; how it was run: as §3
[14] = Ratio of drug level in liver to plasma of Sprague-Dawley rat at 5 mg/kg, po after 6 hrs; type: ADME, organism-based; design: dose 5 mg/kg, route oral; conditions: liver and plasma; how it was run: as §3
[15] = Ratio of drug level in liver to plasma of Sprague-Dawley rat at 5 mg/kg, po after 12 hrs; type: ADME, organism-based; design: dose 5 mg/kg, route oral; conditions: liver and plasma; how it was run: as §3
Hepatitis C virus [16] = test: Antiviral activity against HCV1a H77 assessed as inhibition of viral replication by cell-based replicon assay; type: functional, organism-based, Hepacivirus hominis; conditions: genotype 1a H77; how it was run: as §2

Cc1cccc(C)c1CN[C@]1(CCC(C)(C)C)C(=O)C(C2=NS(=O)(=O)c3cc(NS(C)(=O)=O)ccc3N2)=C(O)c2ccccc21
bioavailability [1]: 55.9% | IC50 [2]: 16 nM | clearance [3]: 11.7 mL/min/kg | half-life [4]: 3.1 h | AUC(0-inf) [5]: 4210 ng·h/mL | Cmax [6]: 620 ng/mL | IC50 (Genome polyprotein): 19 nM | EC50 (Hepatitis C virus [7]): 10 nM | EC50 (Hepatitis C virus [8]): 6 nM | EC50 (Hepatitis C virus [9]): 270 nM | concentration at 1 h [10]: 5860 ng/g | concentration at 6 h [11]: 4360 ng/g | concentration at 12 h [12]: 2110 ng/g | Kp at 1 h [13]: 12 | Kp at 6 h [14]: 15 | Kp at 12 h [15]: 11

COc1ccc(OC)c(CNC2(CCC(C)(C)C)C(=O)C(C3=NS(=O)(=O)c4cc(NS(C)(=O)=O)ccc4N3)=C(O)c3ccccc32)c1 (centres undefined)
IC50 [2]: 10 nM | EC50 (Hepatitis C virus [16]): 15 nM

Cc1ccc(CNC2(CCC(C)(C)C)C(=O)C(C3=NS(=O)(=O)c4cc(NS(C)(=O)=O)ccc4N3)=C(O)c3ccccc32)cn1 (centres undefined)
bioavailability [1]: 0% | IC50 [2]: 14 nM | EC50 (Hepatitis C virus [16]): 11 nM | clearance [3]: 98.3 mL/min/kg | half-life [4]: 0.5 h

CC(C)(C)CCC1(NCc2cccnc2)C(=O)C(C2=NS(=O)(=O)c3cc(NS(C)(=O)=O)ccc3N2)=C(O)c2ccccc21 (centres undefined)
IC50 [2]: 10 nM | EC50 (Hepatitis C virus [16]): 15 nM

COc1cccc(CNC2(CCC(C)C)C(=O)C(C3=NS(=O)(=O)c4cc(NS(C)(=O)=O)ccc4N3)=C(O)c3ccccc32)c1 (centres undefined)
IC50 [2]: 14 nM | EC50 (Hepatitis C virus [16]): 38 nM

CC(C)(C)CCC1(NCc2ccccc2C(F)(F)F)C(=O)C(C2=NS(=O)(=O)c3cc(NS(C)(=O)=O)ccc3N2)=C(O)c2ccccc21 (centres undefined)
IC50 [2]: 33 nM | EC50 (Hepatitis C virus [16]): 35 nM

COc1ccccc1CNC1(CCC(C)(C)C)C(=O)C(C2=NS(=O)(=O)c3cc(NS(C)(=O)=O)ccc3N2)=C(O)c2ccccc21 (centres undefined)
bioavailability [1]: 48% | IC50 [2]: 15 nM | EC50 (Hepatitis C virus [16]): 6 nM | clearance [3]: 25 mL/min/kg | half-life [4]: 3.2 h | AUC(0-inf) [5]: 1600 ng·h/mL | Cmax [6]: 400 ng/mL

CC(C)CCC1(NCc2ccccc2)C(=O)C(C2=NS(=O)(=O)c3cc(NS(C)(=O)=O)ccc3N2)=C(O)c2ccccc21 (centres undefined)
IC50 [2]: 19 nM | EC50 (Hepatitis C virus [16]): 34 nM

CC(C)(C)CCC1(NCc2ccc3ccccc3c2)C(=O)C(C2=NS(=O)(=O)c3cc(NS(C)(=O)=O)ccc3N2)=C(O)c2ccccc21 (centres undefined)
bioavailability [1]: 28.1% | IC50 [2]: 23 nM | EC50 (Hepatitis C virus [16]): 16 nM | clearance [3]: 23.3 mL/min/kg | half-life [4]: 2.2 h | AUC(0-inf) [5]: 1020 ng·h/mL | Cmax [6]: 180 ng/mL

CC(C)(C)CCC1(NCc2ccccc2)C(=O)C(C2=NS(=O)(=O)c3cc(NS(C)(=O)=O)ccc3N2)=C(O)c2ccccc21 (centres undefined)
IC50 [2]: 17 nM | EC50 (Hepatitis C virus [16]): 10 nM

CC(C)(C)CCC1(NCc2ccc(C#N)cc2)C(=O)C(C2=NS(=O)(=O)c3cc(NS(C)(=O)=O)ccc3N2)=C(O)c2ccccc21 (centres undefined)
IC50 [2]: 13 nM | EC50 (Hepatitis C virus [16]): 17 nM

CON[C@]1(CCC(C)C)C(=O)C(C2=NS(=O)(=O)c3cc(NS(C)(=O)=O)ccc3N2)=C(O)c2ccccc21
bioavailability [1]: 34.1% | IC50 [2]: 6 nM | EC50 (Hepatitis C virus [16]): 12 nM | clearance [3]: 45 mL/min/kg | half-life [4]: 0.6 h | AUC(0-inf) [5]: 350 ng·h/mL

CC(C)CC[C@@]1(N)C(=O)C(C2=NS(=O)(=O)c3cc(NS(C)(=O)=O)ccc3N2)=C(O)c2ccccc21
bioavailability [1]: 0% | IC50 [2]: 4 nM | EC50 (Hepatitis C virus [16]): 37 nM | clearance [3]: 35.3 mL/min/kg | half-life [4]: 0.3 h

CONC1(CCC(C)C)C(=O)C(C2=NS(=O)(=O)c3cc(NS(C)(=O)=O)ccc3N2)=C(O)c2ccccc21 (centres undefined)
IC50 [2]: 10 nM | EC50 (Hepatitis C virus [16]): 16 nM

CC(C)CCC1(NC(N)=O)C(=O)C(C2=NS(=O)(=O)c3cc(NS(C)(=O)=O)ccc3N2)=C(O)c2ccccc21 (centres undefined)
IC50 [2]: 27 nM | EC50 (Hepatitis C virus [16]): 576 nM

CC(C)CCC1(N)C(=O)C(C2=NS(=O)(=O)c3cc(NS(C)(=O)=O)ccc3N2)=C(O)c2ccccc21 (centres undefined)
IC50 [2]: 12 nM | EC50 (Hepatitis C virus [16]): 29 nM

CC(C)CCC1(NS(C)(=O)=O)C(=O)C(C2=NS(=O)(=O)c3cc(NS(C)(=O)=O)ccc3N2)=C(O)c2ccccc21 (centres undefined)
IC50 [2]: 24 nM | EC50 (Hepatitis C virus [16]): 69 nM

CON(C(C)=O)C1(CCC(C)C)C(=O)C(C2=NS(=O)(=O)c3cc(NS(C)(=O)=O)ccc3N2)=C(O)c2ccccc21 (centres undefined)
IC50 [2]: 83 nM
